Assay results as given in ChEMBL document CHEMBL4038329, “Side-Chain Modified Ergosterol and Stigmasterol Derivatives as Liver X Receptor Agonists” (J Med Chem, 2017).
Activity calls are given as the source filed them. The rule behind the calls is not given here.

Assays:
Assay type in all cases: cell-based
[1] = Agonist activity at LXR in human HepG2 cells assessed as upregulation of FASN mRNA levels at 10 uM after 6 hrs by qPCR analysis
Outline: (§1)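 HepG2 cells treated with ligand (10 μM). Total RNA was extracted with TRIZOL; 2 µg was reverse-transcribed (1 h, 42 °C). SREBP1c, FASN and SCD1 transcripts were measured by qPCR. Mean ± SD of three biological samples; ANOVA with Dunnett's test.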

[2] = Agonist activity at LXR in human HepG2 cells assessed as upregulation of SREBP1c mRNA levels at 10 uM after 6 hrs by qPCR analysis; outline: as §1
[3] = Agonist activity at LXR in human U937 cells assessed as upregulation of SCD1 mRNA levels at 10 uM after 16 hrs by qPCR analysis
[4] = Agonist activity at LXR in human U937 cells assessed as upregulation of FASN mRNA levels at 10 uM after 16 hrs by qPCR analysis
[5] = Agonist activity at LXR in human U937 cells assessed as upregulation of SCD1 mRNA levels at 10 uM after 6 hrs by qPCR analysis relative to control; details: human, 6 h, 10 µM
Outline: (§2)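 U937 cells, 3x10⁶ in 10 ml RPMI with 10% FBS, differentiated with PMA 10 ng/ml for 72 h at 37 °C, then treated with ligand (10 μM) for 6 h. Total RNA was isolated with TRIZOL; 2 µg was reverse-transcribed for 1 h at 42 °C. Transcripts were measured by qPCR. Mean ± SD of three biological samples; ANOVA with Dunnett's test.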

[6] = Agonist activity at LXR in human U937 cells assessed as upregulation of SREBP1c mRNA levels at 10 uM after 6 hrs by qPCR analysis; outline: as §2
[7] = Agonist activity at LXR in human U937 cells assessed as upregulation of FASN mRNA levels at 10 uM after 6 hrs by qPCR analysis; outline: as §2
[8] = species on record: Homo sapiens; assay: Agonist activity at LXR in human U937 cells assessed as upregulation of ABCA1 mRNA levels at 10 uM after 6 hrs by qPCR analysis; outline: as §2
[9] = species on record: Homo sapiens; assay: Agonist activity at LXR in human U937 cells assessed as downregulation of LPS-induced TNFalpha mRNA expression at 10 uM after 6 hrs by qPCR analysis
Outline: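 PMA-differentiated U937 cells (10 ng/ml PMA, 72 h) were given LPS 100 ng/ml together with compound (10 μM) for 6 h. CCL2 and TNFα mRNA were measured by qPCR after TRIZOL RNA extraction and reverse transcription. Three biological samples per group, mean ± SD.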

[10] = Agonist activity at LXR in human HepG2 cells assessed as upregulation of SCD1 mRNA levels at 10 uM after 6 hrs by qPCR analysis; outline: as §1

CC(C)CC[C@@H](O)[C@@H](C)[C@H]1CC[C@H]2[C@@H]3CC=C4C[C@@H](O)CC[C@]4(C)[C@H]3CC[C@]12C [22(R)-HYDROXYCHOLESTEROL]
Activity [1]: Not Active | Activity [2]: Not Active | Activity [3]: Not Active | Activity [4]: Not Active | Activity [5]: Not Active | Activity [6]: Not Active | Activity [7]: Not Active | Activity [8]: Active | Activity [9]: Active | Activity [10]: Not Active
